Assay outcomes deposited in PubChem by several laboratories.
STAT3 act-1 – IL-6 driven STAT3 reporter potentiators, primary screen, U3A cells, luciferase, luminescence, MLSCN library; IL-6 STAT3-luciferase reporter; 100% = signal with IL-6 EC80 alone; activation (% of control), % at 5.6 µM; hit rate 0.91% among 190,000;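 active = activation above the screen-wide mean of compound activation plus 3 SD, cut at about 130% in these data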
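Test system: STAT3-luciferase reporter U3A cells; Detection: reporter luminescence signal; Times: 1 h compound pre-exposure, 6 h IL-6 stimulation, 37 °C; Benchmarks: IL-6-only high control; Also added: IL-6 stimulus at 33 ng/mL final.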
Platelet DG rel – inhibitors of platelet dense granule secretion, primary screen, cell-based, MLPCN, human platelets. inhibition, %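 (compounds screened at 7.5 µM in platelet-rich plasma)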. hit rate 0.22% among 300,000. human platelet-rich plasma, SFLLRN dense granule ATP release, luminescence;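 active = mean replicate score, as percent of positive control, at or above 50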
PERK inh – block of dimerizer-induced PERK translation repression, primary screen, PERK inhibitor project, CHO PERK-DD cells, SEAP luminescence, HTS. inhibition, % at 5.6 µM. hit rate 0.17% among 220,000. Eukaryotic translation initiation factor 2-alpha kinase 3 (Homo sapiens), Q9NZJ5. CHO PERK-DD fusion, SEAP luminescence translation reporter. AID 1416, 2008;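 active = inhibition above the mean inhibition of all tested compounds plus 3 SD, set separately per screening campaign, cut at about 2.9% in these data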;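 also: PERK kinase domain activated by AP20187 dimerizer at 100 nM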
STAT3 blocker – IL-6 driven STAT3 reporter inhibitors, primary screen, U3A cells, luciferase, luminescence, MLSCN library. AID 862, 2007. inhibition, % at 5.5 µM. hit rate 0.89% among 190,000. IL-6 STAT3-luciferase reporter; host cell line lacks STAT1;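 active = inhibition above the mean inhibition across all screened compounds plus 3 SD, cut at about 44% in these data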
STAT1 inh – STAT1 signaling inhibitors, primary screen, cell-based, HTS, luciferase reporter. NIH 3T3 STAT1-luciferase reporter, IFN-gamma, luminescence. inhibition, % at 5.5 µM. hit rate 0.35% among 200,000. AID 920, 2007;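 active = inhibition above a set limit, the mean inhibition across all tested compounds plus 3 SD, cut at about 34% in these data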
STAT3 act-2 – STAT3 reporter potentiators, retest of hits, confirmation, U3A cells, luciferase, luminescence | hit rate 64% among 1,200 | potentiation (% of control), % at 5.7 µM | AID 1267, 2008 | shares compounds with STAT3 act-1 | IL-6 potentiation; U3A cells lack STAT1; 100 means same as IL-6 alone;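 active = percent activation of the STAT3 luciferase reporter above a set limit taken from the earlier primary screen, cut at about 130% in these data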
NFkB act STAT3ct – NF-kB reporter activators in human cells, counter-screen for STAT3 activator project | shares compounds with STAT3 act-1 | AID 1309, 2008 | hit rate 11% among 1,200 | activation (% of control), % at 5.7 µM | NF-kappaB reporter activation; in the data active = activation above about 120%;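 also: reporter induced by TNF-alpha stimulation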
STAT1 act – STAT1 reporter activators, IFN-gamma induced, counter-screen for STAT3 activator project, cell-based, NIH 3T3, luciferase luminescence; activation (% of control), % at 5.7 µM; shares compounds with STAT3 act-1; AID 1318, 2008; hit rate 13% among 1,200; NIH 3T3 STAT1-luciferase reporter;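 active = activation above the solvent-only control well mean plus 3 SD, set per screening run, cut at about 120% in these data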
Hits are given with their value. An excerpt weighted towards active compounds, which were near 1.4% of everything screened.

Results for CCOC(=O)c1ccccc1NC(=O)Cn1c(-c2nonc2N)nc2ccccc21 ?
STAT3 act-1: 136.4; Platelet DG rel: inactive; PERK inh: inactive; STAT3 blocker: inactive; STAT1 inh: inactive; STAT3 act-2: inactive; NFkB act STAT3ct: 129.3; STAT1 act: inactive

How did Cc1cccc(Oc2ccc(N)cc2)c1 do in these assays?
STAT3 act-1: inactive; Platelet DG rel: inactive; PERK inh: inactive; STAT3 blocker: inactive; STAT1 inh: inactive

What do the screens show for `CC1=NN(c2ccc(Br)cc2)C(=O)/C1=C/c1cccs1`?
STAT3 act-1: 181.0; Platelet DG rel: inactive; PERK inh: inactive; STAT3 blocker: inactive; STAT1 inh: inactive; STAT3 act-2: 155.4; NFkB act STAT3ct: inactive; STAT1 act: inactive

What do the screens show for `Oc1ccc(-c2csc(-c3ccccc3)n2)cc1O`?
STAT3 act-1: inactive; Platelet DG rel: inactive; PERK inh: inactive; STAT3 blocker: inactive; STAT1 inh: inactive

Results for CN(CC(=O)Nc1nc2ccccc2s1)S(=O)(=O)c1ccc(Cl)cc1 ?
STAT3 act-1: 156.2; Platelet DG rel: inactive; PERK inh: inactive; STAT3 blocker: inactive; STAT1 inh: inactive; STAT3 act-2: inactive; NFkB act STAT3ct: inactive; STAT1 act: inactive

Results for CCOc1ccc(C=Nc2cccc3ncccc23)cc1 ?
STAT3 act-1: 148.9; Platelet DG rel: inactive; PERK inh: inactive; STAT3 blocker: inactive; STAT1 inh: inactive; STAT3 act-2: 147.8; NFkB act STAT3ct: inactive; STAT1 act: inactive

Results for Nc1nc2c(F)cccc2s1 ?
STAT3 act-1: inactive; Platelet DG rel: inactive; PERK inh: inactive; STAT3 blocker: inactive; STAT1 inh: inactive

What do the screens show for `COc1cc2cc(/C=C/C(=O)c3ccco3)c(Cl)nc2cc1OC`?
STAT3 act-1: 138.9; Platelet DG rel: inactive; PERK inh: inactive; STAT3 blocker: inactive; STAT1 inh: inactive; STAT3 act-2: inactive; NFkB act STAT3ct: inactive; STAT1 act: inactive

Results for COc1ccccc1N(C(=O)c1snc(C(N)=O)c1N)C(C(=O)NC1CCCC1)c1ccc(N(C)C)cc1 (stereo not drawn) ?
Platelet DG rel: inactive

Results for Cc1cc(-c2ccn[nH]2)c(C)s1 ?
STAT3 act-1: inactive; Platelet DG rel: inactive; PERK inh: inactive; STAT3 blocker: inactive; STAT1 inh: inactive

How did COc1ccccc1-c1nc(N)n[nH]1 do in these assays?
STAT3 act-1: 146.1; Platelet DG rel: inactive; PERK inh: inactive; STAT3 blocker: inactive; STAT1 inh: inactive; STAT3 act-2: inactive; NFkB act STAT3ct: inactive; STAT1 act: inactive

How did CC(C)(C)C1(O)CC(C(F)(F)F)=NN1C(=O)Cc1ccc([N+](=O)[O-])cc1 (stereo not drawn) do in these assays?
STAT3 act-1: 136.9; Platelet DG rel: inactive; PERK inh: inactive; STAT3 blocker: inactive; STAT1 inh: inactive; STAT3 act-2: 152.1; NFkB act STAT3ct: inactive; STAT1 act: inactive

What do the screens show for `COc1ccccc1-c1nc(SCC(=O)O)n[nH]1`?
STAT3 act-1: 136.9; Platelet DG rel: inactive; PERK inh: inactive; STAT3 blocker: inactive; STAT1 inh: inactive; STAT3 act-2: inactive; NFkB act STAT3ct: inactive; STAT1 act: inactive

How did Cc1ccc(O)c(-c2cc(-c3ccccc3F)[nH]n2)c1 do in these assays?
STAT3 act-1: 160.3; Platelet DG rel: inactive; PERK inh: inactive; STAT3 blocker: inactive; STAT1 inh: inactive; STAT3 act-2: 147.7; NFkB act STAT3ct: inactive; STAT1 act: inactive

Results for O=C(N/C(=C/C=C/c1ccccc1)C(=O)N1CCOCC1)c1ccccc1Br ?
STAT3 act-1: inactive; Platelet DG rel: inactive; PERK inh: inactive; STAT3 blocker: inactive; STAT1 inh: inactive

Results for Cc1ccc(S(=O)(=O)N2CCC(C(=O)NNC(=O)c3cccnc3)CC2)cc1 ?
STAT3 act-1: inactive; Platelet DG rel: inactive; PERK inh: inactive; STAT3 blocker: inactive; STAT1 inh: inactive
